# Only some compounds are listed: those with a hit (about 1.8% of all), similar ones and a draw of the others.
# SUMO HTRF inh: SUMOylation inhibition; P63279; HTRF SUMOylation assay, SAE1/SAE2 + UBC9, in vitro; inhibition, % at 35 µM; actives 0.36% (n = 290,000); AID 2006; in the data active means inhibition above about 50%, passing the limit was not always enough
# Rpn11 inh: inhibitors of human proteasome Rpn11; human 26S proteasome, Ub4-pepOG fluorescence polarization; 20S core pre-blocked with epoxomicin; calls only at 20 µM; actives 0.59% (n = 360,000); AID 588493;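 active means inhibition at 20 µM, scaled to each plate's controls, above about 33%, limit read from the data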
# TPT1 inh: blocks Candida albicans tRNA 2'-phosphotransferase. actives 0.81% (n = 300,000). AID 1962. recombinant caTPT1, FP RNA substrate dephosphorylation. inhibition, % at 5 µM;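 active means inhibition above the mean of all tested compounds plus 3 SD, set per screening campaign, cut at about 24% in these data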;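 further: plate controls were DMSO alone for no effect and ferristatin control at 100 nM for full effect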
# HNF4A DNA FP: change in binding of human HNF4 alpha to DNA | actives 0.3% (n = 360,000) | AID 1224865 | activity change, % at 10 µM | HNF4a-FITC DNA binding, fluorescence polarization, 1 h; in the data active means activity change above about 30%, passing the limit was not always enough
# CSN deneddyl inh: CSN deneddylation inhibition | Purified CSN, SCF-Nedd8-OG deneddylation, fluorescence polarization | inhibition, % at 12.5 µM | actives 0.38% (n = 360,000) | AID 651999;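 active means pattern-corrected inhibition above about 35%, with an unprinted fluorescence ratio check between 0.5 and 1.5, limit read from the data, passing the limit was not always enough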;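 further: 0% = enzyme with substrate and 100% = substrate without enzyme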
# Target sequence (Q92905 whole entry, looked up, one chain of several): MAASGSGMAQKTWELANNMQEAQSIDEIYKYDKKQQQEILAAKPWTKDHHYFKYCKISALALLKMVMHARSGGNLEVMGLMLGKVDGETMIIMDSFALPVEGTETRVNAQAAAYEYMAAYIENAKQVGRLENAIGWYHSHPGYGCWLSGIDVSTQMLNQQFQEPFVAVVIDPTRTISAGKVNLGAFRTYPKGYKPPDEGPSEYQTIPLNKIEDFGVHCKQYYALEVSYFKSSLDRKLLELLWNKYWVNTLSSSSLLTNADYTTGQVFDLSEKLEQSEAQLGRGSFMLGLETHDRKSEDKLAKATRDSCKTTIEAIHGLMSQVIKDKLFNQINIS
#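 test system = HEK293T-derived human Csn5 enzyme | amount = 0.24 nM Csn5 enzyme, final concentration | medium = Tris/NaCl/DTT buffer, pH 7.5 | schedule = 90 min reaction at room temperature | signal = FP | evaluation = inhibition of Csn5 cleavage, % | compound dosing = single dose of 12.5 µM compound with 0.25% DMSO | probe or stimulus = 10 nM SCFSkp2-Nedd8OG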
# SENP1 FRET inh: inhibitors of human SENP1 SUMO protease catalytic domain. AID 624204. inhibition, % at 10 µM. actives 0.21% (n = 360,000). Q9P0U3. recombinant SENP1 catalytic domain, CyPet-SUMO1-YPet FRET cleavage;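 active means inhibition at least 30% at 10 µM, raw YFP signal under a set limit, fluorescence ratio 0.5 to 1.5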;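 further: 0% = enzyme with DMSO and 100% = no enzyme wells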
# Target sequence (Q9P0U3 419-644 limits assumed): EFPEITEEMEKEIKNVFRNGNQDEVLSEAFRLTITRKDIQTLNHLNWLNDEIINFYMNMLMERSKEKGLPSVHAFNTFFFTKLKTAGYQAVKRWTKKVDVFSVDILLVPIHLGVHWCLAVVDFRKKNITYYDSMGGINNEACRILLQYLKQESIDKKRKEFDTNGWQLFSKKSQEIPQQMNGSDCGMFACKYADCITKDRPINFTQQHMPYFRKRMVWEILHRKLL
#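 Material – human SENP1 catalytic domain · Input – SENP1 enzyme, 20 pM final · Compound dosing – single concentration of 10 µM compound, 0.5% DMSO final · Timing – enzyme reaction for 50 min at room temperature, dark · Measured by – FRET fluorescence in CFP and YFP emission channels · Control set – no-enzyme wells low, DMSO-plus-enzyme wells high control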
# An asterisk follows results filed as active; i = inactive; nt = no result shown; + = active, no number.
SMILES,SUMO HTRF inh,Rpn11 inh,TPT1 inh,HNF4A DNA FP,CSN deneddyl inh,SENP1 FRET inh
COc1ccccc1Cc1c(-c2ccc(F)cc2)nc2c(C)cc(Br)cn12,nt,i,nt,15.4,2.7,8.4
Cn1nc(CC(=O)Nc2ccc(N3CCN(C(=O)OC(C)(C)C)CC3)cc2)c2ccccc2c1=O,1.6,i,-2.3,0.9,1.6,-1.6
CC1=NN(c2ccc(C(=O)O)c(N)c2)C(=O)C1,79.4*,i,-6.0,-5.0,15.8,4.5
Cc1ccccc1NC(=O)c1ccc(N/N=C/c2ccccc2O)c([N+](=O)[O-])c1,57.0*,i,2.4,6.1,5.9,6.8
COc1cc(/C=c2/sc3nc(-c4ccccc4)c(-c4ccccc4)n3c2=O)cc(OC)c1OC,6.3,i,-1.8,-3.7,5.0,8.0
Nc1ccc(-c2cc3ccccc3oc2=O)cc1,13.0,i,-1.9,0.9,3.6,-18.6
O=C(O)c1ccc(N2N=C(c3ccccc3)CC2c2ccccc2)cc1 (stereo not given),61.5*,i,0.3,0.7,-3.6,-27.7
O=C(OCCNc1ccc(C(F)(F)F)cc1[N+](=O)[O-])c1cc2ccccc2oc1=O,21.0,nt,-0.9,176.6,95.0*,0.8
Cc1cccc(-c2c3c(=O)n(C)c(=O)n(C)c3cn2C(C)C)c1,1.1,i,5.6,-1.1,8.5,0.3
O=C1c2cc(Cl)ccc2OC2(CCNCC2)C12CC(c1ccc(Cl)cc1)=NO2 (stereo not given),2.2,i,-5.7,18.0,68.4*,-1.1
Cc1ccccc1Cn1cnc2ccccc2c1=O,25.1,i,3.1,0.7,0.9,1.3
COc1cc(OC)c2c(O)c3c(c(-c4c5c(c(O)c6c(OC)cc(OC)cc46)CO[C@@H](C)[C@H]5O)c2c1)[C@H](O)[C@H](C)OC3,nt,+,12.7,4.6,27.9,-31.1
O=c1c2cc(O)c(O)cc2oc2cc(O)c(C3OC(CO)C(O)C(O)C3O)c(O)c12 (stereo not given),nt,i,-10.8,-11.6,7.8,36.6*
CCC(CNc1cc(OC)cc2cccnc12)NC1CCCCC1 (stereo not given),101.5*,i,-130.3,4.7,-32.7,-19.6
COc1cc(/C=C2\CCc3c2nc2ccccc2c3C(=O)O)cc(OC)c1OC,54.2*,i,0.1,-48.1,51.6,-32.8
COc1cccc(C(=O)NCC(=O)N/N=C/c2c(C)[nH]c3ccccc23)c1,13.3,i,3.3,1.6,0.4,0.9
COc1ccc(Nc2ccc(S(=O)(=O)N3CCCCC3)cc2[N+](=O)[O-])cc1Cl,12.0,i,-1.4,0.2,0.2,3.4
NC(=S)n1[nH]c(-c2ccc([N+](=O)[O-])cc2)c(N=Nc2cccc([N+](=O)[O-])c2)c1=O,59.2*,i,nt,-53.4,8.4,7.3
O=C(NCc1cc(C(F)(F)F)ccc1Cl)c1cccc2c1C(=O)c1ccc(N3CCCCC3)cc1S2(=O)=O,nt,nt,nt,72.7,55.1*,-31.2
Cn1nccc1NC(=O)Nc1cccc(Br)c1,65.2*,i,1.5,3.1,3.8,-0.1
CCN(CC)c1ccc(/C=N/NC(=O)CNC(=O)/C=C/c2ccco2)cc1,-8.4,i,-0.8,1.1,5.8,-1.5
CCOc1cc2c(C#N)c(N3CCNCC3)nc(N)c2c(N)n1,87.1*,i,0.1,3.2,-16.5,-92.5
Cc1sc2c(c1C)C(=O)/C(=C\Nc1ccncc1)S(=O)(=O)N2C,7.2,i,-1.7,6.5,35.0*,1.6
CN1CCN(CC(=O)n2c3c(c4ccccc42)CCCC3)CC1,-6.0,i,2.0,6.2,39.3*,-16.9
Cc1cccc(CNc2ccc(S(=O)(=O)N3CCCCC3)cc2)c1,nt,i,nt,0.0,61.8*,1.1
SMILES,SUMO HTRF inh,Rpn11 inh,TPT1 inh,HNF4A DNA FP,CSN deneddyl inh,SENP1 FRET inh
O=C(Nc1ccc(-c2ccc3nncn3n2)cc1)c1ccc(Br)o1,36.6,i,4.1,-6.0,64.5*,-4.5
Nc1ccc2oc(-c3cccc4ccccc34)nc2c1,32.6,i,-1.6,4.5,-1.9,8.4
Cc1ccc(S(=O)(=O)/N=C2/C=C(Sc3ncn[nH]3)C(=O)c3ccccc32)cc1,95.1*,i,-5.8,1.0,23.1,4.9
COc1ccc(S(=O)(=O)NCc2cccnc2)cc1,2.9,i,5.1,0.8,-0.7,-0.4
COc1ccc(-c2cc(C#N)nc(N3CCNCC3)n2)cc1,7.8,i,-2.9,43.1*,2.7,1.0
O=[N+]([O-])c1ccc(NN=Cc2cccc3ccccc23)nc1,nt,nt,nt,35.4*,23.1,-33.0
O=C(NCc1cccc(Cl)c1)c1ccc(CS(=O)Cc2ccc(Cl)cc2)o1 (stereo not given),-14.0,i,2.8,0.1,0.8,1.1
O=C(COc1ccc(Cl)cc1)NCCNC(=O)c1ccccn1,0.2,i,-2.8,55.5*,0.8,0.1
Nc1c(N(CCC2=CCCCC2)C(=O)c2ccc([N+](=O)[O-])o2)c(=O)[nH]c(=O)n1Cc1ccccc1,nt,+,8.8,7.7,2.4,-40.8
CCC(O)(c1ccccc1)C(CN1CCOCC1)c1ccccc1 (stereo not given),10.0,i,1.0,-1.7,-0.9,1.6
Nc1c(N2CCCC2)cc(Cl)c2nonc12,nt,i,-18.5,-4.2,23.6,60.8*
COc1ccc(Nc2nc3ccccc3s2)cc1,-13.3,i,-2.5,-1.1,-1.4,-1.4
Cc1ccc(NC(=O)CNC(=O)c2ccc(Br)o2)nc1,nt,i,0.8,0.5,1.2,0.1
O=c1c2ccccc2nc2n1CCC2,73.3*,i,-1.8,6.5,1.5,3.4
CCc1cccc(CC)c1NC(=O)CO/N=C(\N)CC(=O)NC1CCCCC1,2.7,i,5.2,11.6,5.9,8.8
COc1ccc(C(C)=O)c(Oc2nc(CN3CCOCC3)nc3scc(-c4cccs4)c23)c1,-11.9,i,-2.9,-1.7,9.3,0.3
COC(=O)Cn1c2ccc(OC)cc2c2nc3ccccc3nc21,27.0,i,1.0,-3.4,-7.3,23.4
Clc1ccc(N=c2ssnc2Cl)nc1,3.1,i,-0.8,6.1,7.2,31.8*
